Published values from different studies.
Compare with care: the assays were run in different laboratories.
Cell line: MDA-MB-231
Observed: cell growth or viability

CC(C)C[C@H](NC(=O)[C@H](Cc1ccccc1)NC(=O)c1cnccn1)B(O)O  IC50 (ATP luminescence): 0.013 µM
O=C(c1cc(Cc2n[nH]c(=O)c3ccccc23)ccc1F)N1CCN(C(=O)C2CC2)CC1  IC50 (MTT; 48 h): 246 µM
Oc1ccc(Br)cc1-c1nc2ccccc2[nH]1  IC50 (MTT; 48 h): 12.8 µM
COC1=C2C[C@@H](C)C[C@H](OC)[C@H](O)[C@@H](C)/C=C(\C)[C@H](OC(N)=O)[C@@H](OC)/C=C\C=C(/C)C(=O)NC(=CC1=O)C2=O  IC50 (MTT): 0.065 µM
CCc1ccc(N2NC(=O)/C(=C/c3ccc(-c4ccc(S(=O)(=O)Nc5nccs5)cc4)o3)C2=O)cc1  IC50 (MTT; 48 h): 65.2 µM
Cc1ccc2nc(-c3ccc(Cl)cc3)n(Cc3ccccc3)c2c1  IC50 (MTT): 2.39 µM
C[C@@H]1C[C@@H](c2cccc(F)c2)c2c(cc3ccccn23)C(=O)O1 (racemic)  IC50 (resazurin; 72 h): 52.9 µM
Fc1ccc(-c2nc3ccccc3n2Cc2ccccc2)cc1  IC50 (MTT): 34.6 µM
CCn1c(-c2nnc(NC(=O)c3cc4c([nH]c5ccccc54)c(-c4cc(OC)c(OC)c(OC)c4)n3)s2)cc2ccccc21  IC50 (MTT; 72 h): 8.66 µM
Cc1ccc2nc(-c3ccc([N+](=O)[O-])cc3)n(Cc3ccc(Cl)cc3)c2c1  IC50 (MTT): 9.02 µM
CC(=O)CC(=O)[c-]1cccc1.[Fe+2].c1cc[cH-]c1  IC50 (MTT; 96 h): 47 µM
C[C@@H]1C[C@@H](c2cccc(Cl)c2)c2c(cc3ccccn23)C(=O)O1 (racemic)  IC50 (resazurin; 72 h): > 100 µM
CCn1c(-c2nnc(NC(=O)c3cc4c([nH]c5ccccc54)c(-c4ccc(OC)cc4)n3)s2)cc2ccccc21  IC50 (MTT; 72 h): 9.39 µM
COc1ccc(/C=C/C(=O)c2cc(Br)ccc(=O)c2O)cc1  IC50 (MTT; 48 h): 5.5 µM
O=C1CCC2(Oc3cccc4cccc(c34)O2)c2c(O)ccc(O)c21  IC50 (resazurin; 72 h): > 25 µM
FC(F)(F)c1cccc(Nc2ncnc3ccc(NCc4ccccc4)cc23)c1  IC50 (MTT; 24 h): 12.6 µM
COc1cccc2c1C(=O)c1c(O)c3c(c(O)c1C2=O)C[C@@](O)(C(=O)CO)C[C@@H]3O[C@H]1C[C@H](N)[C@H](O)[C@H](C)O1  IC50 (SRB): 0.45 µM
Clc1ccc(-c2nc3ccccc3[nH]2)c(Cl)c1  IC50 (MTT; 48 h): 52.2 µM
CCN1CCN(Cc2ccc(Nc3ncc(F)c(-c4cc(F)c5nc(C)n(C(C)C)c5c4)n3)nc2)CC1  IC50 (CCK-8): 1.67 µM
FC(F)(F)c1cccc(Nc2ncnc3ccc(-c4ccc5c(c4)OCO5)cc23)c1  IC50 (MTT; 24 h): 7.24 µM
CC(=O)Nc1nc(C)c(-c2csc(Nc3ccccc3)n2)s1  IC50 (MTT; 72 h): 15.7 µM
CC(=O)O[C@@]12CO[C@@H]1C[C@H](O)[C@@]1(C)C(=O)[C@H](O)C3=C(C)[C@@H](OC(=O)[C@H](O)[C@@H](NC(=O)OC(C)(C)C)c4ccccc4)C[C@@](O)([C@@H](OC(=O)c4ccccc4)[C@H]21)C3(C)C  IC50 (resazurin; 72 h): 0.02 µM
FC(F)(F)c1cccc(Nc2ncnc3ccc(-c4ccsc4)cc23)c1  IC50 (MTT; 24 h): 2.96 µM
COc1cc([C@@H]2C[C@@H](C)OC(=O)c3cc4ccccn4c32)cc(OC)c1OC (racemic)  IC50 (resazurin; 72 h): > 100 µM
FC(F)(F)c1cccc(Nc2ncnc3ccc(-c4ccc(CN5CCOCC5)cc4)cc23)c1  IC50 (MTT; 24 h): 8.56 µM
COc1c(C)c(OS(=O)(=O)c2ccc3ccccc3c2)c(C)c(OS(=O)(=O)c2ccc3ccccc3c2)c1C(=O)/C=C/c1ccccc1  IC50 (SRB; 72 h): > 50 µM
Clc1ccccc1-c1nc2ccccc2[nH]1  IC50 (MTT; 48 h): 50.3 µM
C[C@@H]1C[C@@H](c2ccc(Br)cc2)c2c(cc3ccccn23)C(=O)O1 (racemic)  IC50 (resazurin; 72 h): 22 µM
CN(C)c1ccc(-c2nc3ccccc3[nH]2)cc1  IC50 (MTT; 48 h): 29.1 µM
CC(=O)O[C@H]1C(=O)[C@@]2(C)[C@H]([C@H](OC(=O)c3ccccc3)[C@]3(O)C[C@H](OC(=O)[C@H](O)[C@@H](NC(=O)c4ccccc4)c4ccccc4)C(C)=C1C3(C)C)[C@]1(OC(C)=O)CO[C@@H]1C[C@@H]2O  IC50 (ATP luminescence; 72 h): 0.006 µM
Cc1cc(NS(=O)(=O)c2ccc(NC(=O)COc3ccc(C(C)(C)c4ccccc4)cc3)cc2)nc(C)n1  IC50 (MTT; 48 h): 39 µM
C=CC1=C(C)c2cc3[nH]c(cc4nc(cc5[nH]c(cc1n2)c(C)c5CCC(=O)O)C(CCC(=O)O)=C4C)c(C)c3C=C  IC50 (4 h, dark): > 100 µM
O=C(CCl)Nc1ccc2c(Nc3cccc(C(F)(F)F)c3)ncnc2c1  IC50 (MTT; 24 h): 6.88 µM
CCOc1ccc(-c2nc3ccccc3[nH]2)cc1  IC50 (MTT; 48 h): > 100 µM
C[C@H]1[C@@H](O)O[C@@H]2O[C@@]3(C)CC[C@H]4[C@H](C)CC[C@@H]1[C@@]24OO3  IC50 (CCK-8; 48 h): > 50 µM
